The results in this text go back to ChEMBL document CHEMBL4130509, “Sesquiterpenes from the Endophyte Glomerella cingulata” (J Nat Prod, 2017).

For one test, the system named is HCT-8. Put plainly: Cytotoxicity against human HCT8 cells by MTT assay. Type of test: functional, cell-based.
The next test deals with HCT-116. Put plainly: Cytotoxicity against human HCT116 cells by MTT assay. Type of test: functional, cell-based.
For the next test, the system named is Bel-7402. Put plainly: Cytotoxicity against human Bel7402 cells by MTT assay. Type of test: functional, cell-based.
Another test is filed under the species Homo sapiens. Put plainly: Cytotoxicity against human […] cells by MTT assay. Type of test: functional, cell-based.
A further test has as its system A549. Kind of test: Cytotoxicity against human A549 cells by MTT assay. Format: functional, cell-based.
For the next test, the system named is A2780. Kind of test: Cytotoxicity against human A2780 cells by MTT assay. Type of test: functional, cell-based.
Test [1] has as its system BV-2. Kind of test: Antiinflammatory activity against mouse BV2 cells assessed as inhibition of LPS-induced nitric oxide production at 1 uM after 24 hrs by griess assay relative to control. Format: functional. The settings on record: BV-2, 24 h. In a few lines: (§1)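 BV2 cells preincubated 24 h, then exposed to compounds and stimulated with LPS (E. coli 055:B5) for 24 h. Supernatant mixed with equal volume Griess reagent, 5 min at room temperature in the dark; absorbance read at 540 nm for NO. Curcumin as positive control.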

Test [2] has as its system BV-2. Kind of test: Antiinflammatory activity against mouse BV2 cells assessed as inhibition of LPS-induced nitric oxide production after 24 hrs by griess assay. Format: functional, cell-based. The settings on record: BV-2, 24 h. In a few lines:
as §1

Calls of active or inactive are those of the source. The calls are words filed in the database; no cut-off is given here.

Take `CO[C@@]12OC(=O)C(C)=C1C[C@@]1(C)[C@H](C(=O)C=C[C@@H]1C)[C@@H]2O`: the result in the test on HCT-8, in the test with HCT-116, in the test on Bel-7402, in the test filed under Homo sapiens, with A549 and in the test with A2780 was inactive.
Turning to `CC1=C2C[C@@]3(C)C(=C[C@]2(O)OC1=O)C(=O)C=C[C@@H]3C`, the inhibition at 1 µM in the test with BV-2 [1] worked out at 29.4%. For the same compound, the result with HCT-8, in the test on HCT-116, in the test with Bel-7402, in the test filed under Homo sapiens, with A549 and with A2780 was inactive.
As to `C=C(C)[C@@H]1C[C@@]2(C)C(=CC1=O)[C@@H]1O[C@@H]1[C@H](O)[C@@H]2C`, the outcome in the test on HCT-8, in the test with HCT-116, in the test with Bel-7402, in the test listed under Homo sapiens, in the test with A549 and with A2780 was inactive.
`COC(=O)[C@H]1CCC(=O)N1Cc1cc(OC)c2c(OC)cc3cc(OCc4ccccc4)ccc3c2c1`: the outcome in the test on HCT-8, with HCT-116, in the test with Bel-7402, in the test listed under Homo sapiens, in the test on A549 and in the test on A2780 was inactive.
Consider `COC(=O)[C@@H](C)c1cc2c(cc1O)C(=O)C=CC2(C)C`, for which the inhibition at 1 µM with BV-2 [1] came out at 50.6%. The result with HCT-8, with HCT-116, in the test on Bel-7402, in the test filed under Homo sapiens, in the test with A549 and in the test with A2780 was inactive.
Take `CO[C@]12C=C3C(=O)C=C[C@H](C)[C@@]3(C)CC1=C(C)C(=O)O2`: the inhibition at 1 µM in the test on BV-2 [1] worked out at 36.1%. Moreover, the outcome with HCT-8, in the test on HCT-116, in the test on Bel-7402, in the test filed under Homo sapiens, with A549 and in the test on A2780 was inactive.
On to `CC(=O)O[C@H]1[C@@H]2O[C@H]2[C@H]2C[C@@]3(O)OC[C@@]4(C)O[C@]43C[C@]2(C)[C@H]1C`, for which the outcome in the test with HCT-8, with HCT-116, in the test on Bel-7402, in the test listed under Homo sapiens, in the test on A549 and in the test on A2780 was inactive.
With `COc1cc(/C=C/C(=O)CC(=O)/C=C/c2ccc(O)c(OC)c2)ccc1O` [CURCUMIN], the concentration for half-maximal inhibition (IC50) in the test with BV-2 [2] came to 4 µM.
For the compound `CC(=O)O[C@H]1[C@H]2O[C@H]2C2=CC(=O)[C@]3(C[C@]2(C)[C@H]1C)O[C@]3(C)C=O`, the outcome in the test on HCT-8, in the test with HCT-116, in the test with Bel-7402, in the test listed under Homo sapiens, with A549 and with A2780 was inactive.
